How the values were obtained:
Assay type in all cases: functional
CCRF-CEM = experiment: Growth inhibition of human CCRF-CEM cells at 10 uM incubated for 48 hrs by sulforhodamine B assay relative to control; conditions: read-out: GI
Summary of the method: (§1)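 Single-dose screen at 10 μM final: cells in RPMI 1640, 5% FBS, 2 mM L-glutamine, plated 5,000–40,000/well, preincubated 24 h at 37°C, 5% CO2; drug 48 h; adherent cells fixed with 10% TCA, suspension cells with 16% TCA; SRB stain, absorbance 515 nm; percentage growth versus untreated control, with time-zero plates.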

HL-60(TB) = experiment: Growth inhibition of human HL-60(TB) cells at 10 uM incubated for 48 hrs by sulforhodamine B assay relative to control; conditions: HL-60, 48 h, read-out: GI
Summary of the method: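 Single dose of 10 µM in the NCI ~60-line panel. Cells grown in RPMI 1640 with 5% FBS and 2 mM L-glutamine, plated and pre-incubated 24 h, then exposed 48 h at 37°C under 5% CO2. Suspension cells fixed with TCA (16% final) and stained with sulforhodamine B, A515 read. Reported as percent growth versus untreated control and as GI%.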

SR = experiment: Growth inhibition of human SR cells at 10 uM incubated for 48 hrs by sulforhodamine B assay relative to control; conditions: read-out: GI
Summary of the method: (§2)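 NCI single-dose screen: cells grown in RPMI 1640 with 5% FBS and 2 mM L-glutamine, plated at 5,000–40,000 cells/well and preincubated 24 h at 37 °C, 5% CO2. Compounds taken from DMSO stock and tested at final 10 µM for 48 h. Cells fixed with TCA, stained with 0.4% SRB, absorbance read at 515 nm. Percentage growth calculated against untreated controls; controls held DMSO at the same dilution.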

A549 = experiment: Growth inhibition of human A549/ATCC cells at 10 uM incubated for 48 hrs by sulforhodamine B assay relative to control; conditions: A549, 48 h, read-out: GI; summary of the method: as §1
NCI-H23 = experiment: Growth inhibition of human NCI-H23 cells at 10 uM incubated for 48 hrs by sulforhodamine B assay relative to control; conditions: NCI-H23, 48 h, read-out: GI; summary of the method: as §1
NCI-H522 = experiment: Growth inhibition of human NCI-H522 cells at 10 uM incubated for 48 hrs by sulforhodamine B assay relative to control; conditions: NCI-H522, 48 h, read-out: GI; summary of the method: as §1
HCT-116 = experiment: Growth inhibition of human HCT116 cells at 10 uM incubated for 48 hrs by sulforhodamine B assay relative to control; conditions: HCT-116, 48 h, read-out: GI; summary of the method: as §1
HCT-15 = experiment: Growth inhibition of human HCT15 cells at 10 uM incubated for 48 hrs by sulforhodamine B assay relative to control; conditions: HCT-15, 48 h, read-out: GI; summary of the method: as §1
HT-29 = experiment: Growth inhibition of human HT-29 cells at 10 uM incubated for 48 hrs by sulforhodamine B assay relative to control; conditions: HT-29, 48 h, read-out: GI; summary of the method: as §1
SF-539 = experiment: Growth inhibition of human SF539 cells at 10 uM incubated for 48 hrs by sulforhodamine B assay relative to control; conditions: SF-539, 48 h, read-out: GI; summary of the method: as §2
SNB-19 = experiment: Growth inhibition of human SNB19 cells at 10 uM incubated for 48 hrs by sulforhodamine B assay relative to control; conditions: SNB-19, 48 h, read-out: GI; summary of the method: as §2
SNB-75 = experiment: Growth inhibition of human SNB75 cells at 10 uM incubated for 48 hrs by sulforhodamine B assay relative to control; conditions: SNB-75, 48 h, read-out: GI; summary of the method: as §2
U-251 = experiment: Growth inhibition of human U251 cells at 10 uM incubated for 48 hrs by sulforhodamine B assay relative to control; conditions: U-251, 48 h, read-out: GI; summary of the method: as §2
LOX IMVI = experiment: Growth inhibition of human LOXIMVI cells at 10 uM incubated for 48 hrs by sulforhodamine B assay relative to control; conditions: read-out: GI; summary of the method: as §1
MDA-MB-435 = experiment: Growth inhibition of human MDA-MB-435 cells at 10 uM incubated for 48 hrs by sulforhodamine B assay relative to control; conditions: MDA-MB-435, 48 h, read-out: GI; summary of the method: as §1
SK-MEL-2 = experiment: Growth inhibition of human SK-MEL-2 cells at 10 uM incubated for 48 hrs by sulforhodamine B assay relative to control; conditions: SK-MEL-2, 48 h, read-out: GI; summary of the method: as §2
SK-MEL-28 = experiment: Growth inhibition of human SK-MEL-28 cells at 10 uM incubated for 48 hrs by sulforhodamine B assay relative to control; conditions: SK-MEL-28, 48 h, read-out: GI; summary of the method: as §2
UACC-257 = experiment: Growth inhibition of human UACC257 cells at 10 uM incubated for 48 hrs by sulforhodamine B assay relative to control; conditions: UACC-257, 48 h, read-out: GI; summary of the method: as §2
UACC-62 = experiment: Growth inhibition of human UACC62 cells at 10 uM incubated for 48 hrs by sulforhodamine B assay relative to control; conditions: UACC-62, 48 h, read-out: GI; summary of the method: as §2
OVCAR-4 = experiment: Growth inhibition of human OVCAR4 cells at 10 uM incubated for 48 hrs by sulforhodamine B assay relative to control; conditions: OVCAR-4, 48 h, read-out: GI; summary of the method: as §1
OVCAR-5 = experiment: Growth inhibition of human OVCAR5 cells at 10 uM incubated for 48 hrs by sulforhodamine B assay relative to control; conditions: OVCAR-5, 48 h, read-out: GI; summary of the method: as §1
NCI/ADR-RES = experiment: Growth inhibition of human NCI/ADR-RES cells at 10 uM incubated for 48 hrs by sulforhodamine B assay relative to control; conditions: read-out: GI; summary of the method: as §1
786-0 = experiment: Growth inhibition of human 786-0 cells at 10 uM incubated for 48 hrs by sulforhodamine B assay relative to control; conditions: 786-0, 48 h, read-out: GI; summary of the method: as §1
ACHN = experiment: Growth inhibition of human ACHN cells at 10 uM incubated for 48 hrs by sulforhodamine B assay relative to control; conditions: read-out: GI; summary of the method: as §1
TK-10 = experiment: Growth inhibition of human TK10 cells at 10 uM incubated for 48 hrs by sulforhodamine B assay relative to control; conditions: TK-10, 48 h, read-out: GI; summary of the method: as §2
UO-31 = experiment: Growth inhibition of human UO31 cells at 10 uM incubated for 48 hrs by sulforhodamine B assay relative to control; conditions: UO-31, 48 h, read-out: GI; summary of the method: as §2
MCF7 = experiment: Growth inhibition of human MCF7 cells at 10 uM incubated for 48 hrs by sulforhodamine B assay relative to control; conditions: MCF7, 48 h, read-out: GI; summary of the method: as §1
MDA-MB-231 = experiment: Growth inhibition of human MDA-MB-231 cells at 10 uM incubated for 48 hrs by sulforhodamine B assay relative to control; conditions: MDA-MB-231, 48 h, read-out: GI; summary of the method: as §1
Hs-578T = experiment: Growth inhibition of human Hs 578T cells at 10 uM incubated for 48 hrs by sulforhodamine B assay relative to control; conditions: read-out: GI; summary of the method: as §1
T47D = experiment: Growth inhibition of human T47D cells at 10 uM incubated for 48 hrs by sulforhodamine B assay relative to control; conditions: read-out: GI; summary of the method: as §2

Structure (SMILES)	inhibition of growth at 10 µM (CCRF-CEM)	inhibition of growth at 10 µM (HL-60(TB))	inhibition of growth at 10 µM (SR)	inhibition of growth at 10 µM (A549)	inhibition of growth at 10 µM (NCI-H23)	inhibition of growth at 10 µM (NCI-H522)	inhibition of growth at 10 µM (HCT-116)	inhibition of growth at 10 µM (HCT-15)	inhibition of growth at 10 µM (HT-29)	inhibition of growth at 10 µM (SF-539)	inhibition of growth at 10 µM (SNB-19)	inhibition of growth at 10 µM (SNB-75)	inhibition of growth at 10 µM (U-251)	inhibition of growth at 10 µM (LOX IMVI)	inhibition of growth at 10 µM (MDA-MB-435)	inhibition of growth at 10 µM (SK-MEL-2)	inhibition of growth at 10 µM (SK-MEL-28)	inhibition of growth at 10 µM (UACC-257)	inhibition of growth at 10 µM (UACC-62)	inhibition of growth at 10 µM (OVCAR-4)	also measured
CCOC(=O)C1=C(C)NC(SCc2nnc(-c3ccc(Cl)cc3)o2)=NC1c1ccccc1 (stereo not given)	12.4%	38%	24.9%	29%	< 10%	54.1%	36.8%	21.8%	22.3%	< 10%	11.7%	< 10%	21.2%	11.1%	< 10%	34.5%	< 10%	25.9%	34.9%	< 10%	inhibition of growth at 10 µM (OVCAR-5): < 10%; inhibition of growth at 10 µM (NCI/ADR-RES): < 10%; inhibition of growth at 10 µM (786-0): 31.4%; inhibition of growth at 10 µM (ACHN): < 10%; inhibition of growth at 10 µM (TK-10): 30.8%; inhibition of growth at 10 µM (UO-31): 19.4%; inhibition of growth at 10 µM (MCF7): 18.2%; inhibition of growth at 10 µM (MDA-MB-231): < 10%; inhibition of growth at 10 µM (Hs-578T): < 10%; inhibition of growth at 10 µM (T47D): 53.8%
CC(=O)C1=C(C)NC(SCc2nnc(-c3ccc(Cl)cc3)o2)=NC1c1ccc(F)cc1 (stereo not given)	< 10%	11.5%	19.1%	< 10%	< 10%	15.6%	13.1%	< 10%	< 10%	< 10%	< 10%	16.8%	< 10%	< 10%	< 10%	< 10%	< 10%	< 10%	22.6%	< 10%	inhibition of growth at 10 µM (OVCAR-5): < 10%; inhibition of growth at 10 µM (NCI/ADR-RES): < 10%; inhibition of growth at 10 µM (786-0): 16.4%; inhibition of growth at 10 µM (ACHN): < 10%; inhibition of growth at 10 µM (TK-10): 14.6%; inhibition of growth at 10 µM (UO-31): 26.1%; inhibition of growth at 10 µM (MCF7): 10.6%; inhibition of growth at 10 µM (MDA-MB-231): 17%; inhibition of growth at 10 µM (Hs-578T): < 10%; inhibition of growth at 10 µM (T47D): 24.1%
CCOC(=O)C1=C(C)NC(SCc2nnc(-c3ccc(Cl)cc3)o2)=NC1c1ccc(OC)cc1 (stereo not given)	12.9%	< 10%	18.1%	11.5%	< 10%	< 10%	< 10%	< 10%	< 10%	< 10%	12.5%	18.9%	10.1%	< 10%	< 10%	< 10%	< 10%	< 10%	15.3%	< 10%	inhibition of growth at 10 µM (OVCAR-5): < 10%; inhibition of growth at 10 µM (NCI/ADR-RES): < 10%; inhibition of growth at 10 µM (786-0): 18.8%; inhibition of growth at 10 µM (ACHN): < 10%; inhibition of growth at 10 µM (TK-10): < 10%; inhibition of growth at 10 µM (UO-31): 20.3%; inhibition of growth at 10 µM (MCF7): < 10%; inhibition of growth at 10 µM (MDA-MB-231): 10.2%; inhibition of growth at 10 µM (Hs-578T): < 10%; inhibition of growth at 10 µM (T47D): 15.2%
CCOC(=O)C1=C(C)NC(SCc2nnc(-c3ccc(Cl)cc3)o2)=NC1c1ccc(Cl)cc1Cl (stereo not given)	72.8%	106%	62.1%	46.5%	34%	49.8%	71.2%	44.7%	46.9%	13.6%	27.1%	15.9%	34.7%	41.7%	31%	40%	< 10%	31.9%	48.4%	47.3%	inhibition of growth at 10 µM (OVCAR-5): 11%; inhibition of growth at 10 µM (NCI/ADR-RES): 45.4%; inhibition of growth at 10 µM (786-0): 34.8%; inhibition of growth at 10 µM (ACHN): 42.3%; inhibition of growth at 10 µM (TK-10): 20.6%; inhibition of growth at 10 µM (UO-31): 62.8%; inhibition of growth at 10 µM (MCF7): 68%; inhibition of growth at 10 µM (MDA-MB-231): 58.3%; inhibition of growth at 10 µM (Hs-578T): 32.9%; inhibition of growth at 10 µM (T47D): 52.6%
CCOC(=O)C1=C(C)NC(SCc2nnc(-c3ccc(C)cc3)o2)=NC1c1ccc(F)cc1 (stereo not given)	14.1%	25.2%	26.5%	17.3%	< 10%	22.4%	18.6%	11.3%	12.4%	< 10%	10.1%	13.8%	15.1%	< 10%	< 10%	< 10%	< 10%	< 10%	17.1%	< 10%	inhibition of growth at 10 µM (OVCAR-5): < 10%; inhibition of growth at 10 µM (NCI/ADR-RES): < 10%; inhibition of growth at 10 µM (786-0): 20.2%; inhibition of growth at 10 µM (ACHN): 19%; inhibition of growth at 10 µM (TK-10): 28.4%; inhibition of growth at 10 µM (UO-31): < 10%; inhibition of growth at 10 µM (MCF7): 14%; inhibition of growth at 10 µM (MDA-MB-231): 14.7%; inhibition of growth at 10 µM (Hs-578T): < 10%; inhibition of growth at 10 µM (T47D): 32.6%

Source: ChEMBL document CHEMBL4190234, “Design, synthesis and anticancer activity of new monastrol analogues bearing 1,3,4-oxadiazole moiety” (Eur J Med Chem, 2017)
